Calls of active or inactive are those of the source. The calls are words filed in the database; no cut-off is given here.
How the values were obtained:
BT-474 [1] = assay: Induction of cell cycle arrest in human BT474 cells assessed as accumulation at S phase at 0.1 uM incubated for 12 hrs by propidium iodide staining based flow cytometry (reference value: 19%); format: functional
[2] = molecular target: T1, Receptor tyrosine-protein kinase erbB-2 (Homo sapiens, UniProt P04626); conditions: BT-474, 0.001 to 1 uM
BT-474 [3] = assay: Induction of cell cycle arrest in human BT474 cells assessed as accumulation at G1 phase at 0.1 uM incubated for 12 hrs by propidium iodide staining based flow cytometry (reference value: 67%); format: functional
BT-474 [4] = assay: Induction of cell cycle arrest in human BT474 cells assessed as accumulation at G2/M phase at 0.01 uM incubated for 12 hrs by propidium iodide staining based flow cytometry (reference value: 14%); format: functional
MRC5 = assay: cells; conditions: Homo sapiens, MRC5, 72 h
BT-474 [5] = assay: Induction of apoptosis in human BT474 cells at 0.01 uM incubated for 12 hrs by propidium iodide staining based flow cytometry (reference value: 1%); format: functional
[6] = Antitumor activity against human Calu3 cells xenografted in BALB/cA mouse assessed as tumor growth inhibition at 200 mg/kg, po; format: functional; conditions: Calu-3, read-out: TGI
Summary of the method: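 Female BALB/cA nude mice, 6–7 weeks old, implanted s.c. on midright side with 2×10^6 Calu-3 cells in 0.2 ml PBS. Grouped at 60–150 mm³ tumour volume (6 per treated group, 12 vehicle). Oral dosing in 0.5% CMC with 0.1% Tween-80. Caliper volume = L×W²×0.5; inhibition = (1 − T/C)×100% on relative tumour volume; weight tracked for 21 d.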

BT-474 [7] = assay: Induction of apoptosis in human BT474 cells at 0.001 uM incubated for 12 hrs by propidium iodide staining based flow cytometry (reference value: 1%); format: functional
[8] = Tmax in Beagle dog at 240 mg/kg, po administered as single dose measured after 0.25 to 24 hrs post dose by LC/MS/MS method; format: ADME, organism-based, Canis lupus familiaris; parameters: dose 240 mg/kg, route oral; conditions: in vivo
Summary of the method: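 Beagle dogs (n = 6), single oral gavage dose of 240 mg/kg. Plasma levels measured by validated LC/MS/MS. Tmax read directly from the concentration-time data.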

BT-474 [9] = assay: Induction of cell cycle arrest in human BT474 cells assessed as accumulation at G2/M phase at 1 uM incubated for 12 hrs by propidium iodide staining based flow cytometry (reference value: 14%); format: functional
BT-474 [10] = assay: Induction of apoptosis in human BT474 cells at 0.1 uM incubated for 12 hrs by propidium iodide staining based flow cytometry (reference value: 1%); format: functional
[11] = Cmax in Beagle dog at 240 mg/kg, po administered as single dose measured after 0.25 to 24 hrs post dose by LC/MS/MS method; format: ADME, organism-based, Canis lupus familiaris; parameters: dose 240 mg/kg, route oral; conditions: in vivo
Summary of the method: (§1)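 Single oral gavage of 240 mg/kg to beagle dogs (n = 6). Blood sampled at 0.25–24 h, kept on ice, centrifuged within 1 h (1000 × g, 4 °C, 15 min), plasma stored at −20 °C. Drug quantified by validated LC/MS/MS. AUC0–24 from non-compartmental analysis; Cmax and MRT taken directly from concentration–time data.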

[12] = AUC (0 to 24 hrs) in Beagle dog at 240 mg/kg, po administered as single dose measured after 0.25 to 24 hrs post dose by LC/MS/MS method; format: ADME, organism-based, Canis lupus familiaris; parameters: time < 24 hr, dose 240 mg/kg, route oral; conditions: plasma; summary of the method: as §1
[13] = molecular target: Platelet-derived growth factor receptor beta (Homo sapiens, UniProt P09619); conditions: U-87MG ATCC, 0.001 to 1 uM
Mus musculus = assay: Toxicity in human Calu3 cells xenografted BALB/cA mouse assessed as body weight loss at 200 mg/kg, po measured every other day for 21 days; format: organism-based, Calu-3; parameters: dose 200 mg/kg, route oral; conditions: in vivo, 504 h
Summary of the method: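 Female BALB/cA nude mice, 6–7 weeks old, implanted s.c. on the mid-right flank with 2×10^6 Calu-3 cells in 0.2 ml PBS. At 60–150 mm³ tumour volume, mice randomised into six per treatment group (twelve vehicle controls). Oral dosing in 0.5% CMC aqueous solution with 0.1% Tween-80. Body weight recorded every other day for 21 d.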

BT-474 [14] = assay: Induction of cell cycle arrest in human BT474 cells assessed as accumulation at S phase at 0.01 uM incubated for 12 hrs by propidium iodide staining based flow cytometry (reference value: 19%); format: functional
[15] = Cmax in Beagle dog at 240 mg/kg, po dosed for 14 days by LC/MS/MS method; format: ADME, organism-based, Canis lupus familiaris; parameters: dose 240 mg/kg, route oral; conditions: in vivo
Summary of the method: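 Beagle dogs (n = 6) dosed by oral gavage at 240 mg/kg daily for 14 consecutive days. Blood taken predose and at 0.25–24 h on days 1 and 14, plasma stored at −20 °C, analysed by validated LC/MS/MS. Half-life and AUC by model-independent methods; Cmax and MRT read from concentration–time data.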

BT-474 [16] = assay: Induction of cell cycle arrest in human BT474 cells assessed as accumulation at S phase at 10 uM incubated for 12 hrs by propidium iodide staining based flow cytometry (reference value: 19%); format: functional
[17] = molecular target: T2, Epidermal growth factor receptor (Homo sapiens, UniProt P00533); assay: Inhibition of HER1 (unknown origin) assessed as reduction in autophosphorylation by ELISA method
MCF7 = assay: Cytotoxicity against human MCF7 cells assessed as inhibition of cell growth after 72 hrs by sulforhodamine B assay; format: functional, cell-based; conditions: MCF7, 72 h
Summary of the method: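 Cells grown in RPMI-1640 with 5% FBS and plated at 5.0×10^4/ml. Next day exposed to 0.5–5000 ng/ml for 3 days. Survival read by sulforhodamine B staining. IC50 taken from growth curves; mean of at least three determinations.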

BT-474 [18] = assay: Induction of apoptosis in human BT474 cells at 1 uM incubated for 12 hrs by propidium iodide staining based flow cytometry (reference value: 1%); format: functional
[19] = molecular target: T1, Receptor tyrosine-protein kinase erbB-2; conditions: BT-474, 0.001 to 1 uM; remark: listed apart in the source
BT-474 [20] = assay: Induction of cell cycle arrest in human BT474 cells assessed as accumulation at S phase at 0.001 uM incubated for 12 hrs by propidium iodide staining based flow cytometry (reference value: 19%); format: functional
NCI-H460 = assay: cells; conditions: Homo sapiens, NCI-H460, 72 h
[21] = molecular target: Mast/stem cell growth factor receptor Kit (Homo sapiens, UniProt P10721); assay: Inhibition of c-KIT (unknown origin) by ELISA method
Summary of the method: (§2)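 Phosphotyrosine ELISA with purified kinase (20 ng) and 5 µM ATP in buffer (50 mM HEPES pH 7.4, 20 mM MgCl2, 0.1 mM MnCl2, 0.2 mM Na3VO4, 1 mM DTT), 1 h at 37 °C, DMSO ≤1%. Detection by PY99 antibody, then HRP anti-mouse IgG with o-phenylenediamine, A490. IC50 by Logit from at least three independent tests.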

[22] = molecular target: T2, Epidermal growth factor receptor; conditions: A-431, 0.001 to 10 uM
[23] = molecular target: Vascular endothelial growth factor receptor 2 (Homo sapiens, UniProt P35968); assay: Inhibition of KDR (unknown origin) by ELISA method; summary of the method: as §2

T2 sequence (P00533 whole entry): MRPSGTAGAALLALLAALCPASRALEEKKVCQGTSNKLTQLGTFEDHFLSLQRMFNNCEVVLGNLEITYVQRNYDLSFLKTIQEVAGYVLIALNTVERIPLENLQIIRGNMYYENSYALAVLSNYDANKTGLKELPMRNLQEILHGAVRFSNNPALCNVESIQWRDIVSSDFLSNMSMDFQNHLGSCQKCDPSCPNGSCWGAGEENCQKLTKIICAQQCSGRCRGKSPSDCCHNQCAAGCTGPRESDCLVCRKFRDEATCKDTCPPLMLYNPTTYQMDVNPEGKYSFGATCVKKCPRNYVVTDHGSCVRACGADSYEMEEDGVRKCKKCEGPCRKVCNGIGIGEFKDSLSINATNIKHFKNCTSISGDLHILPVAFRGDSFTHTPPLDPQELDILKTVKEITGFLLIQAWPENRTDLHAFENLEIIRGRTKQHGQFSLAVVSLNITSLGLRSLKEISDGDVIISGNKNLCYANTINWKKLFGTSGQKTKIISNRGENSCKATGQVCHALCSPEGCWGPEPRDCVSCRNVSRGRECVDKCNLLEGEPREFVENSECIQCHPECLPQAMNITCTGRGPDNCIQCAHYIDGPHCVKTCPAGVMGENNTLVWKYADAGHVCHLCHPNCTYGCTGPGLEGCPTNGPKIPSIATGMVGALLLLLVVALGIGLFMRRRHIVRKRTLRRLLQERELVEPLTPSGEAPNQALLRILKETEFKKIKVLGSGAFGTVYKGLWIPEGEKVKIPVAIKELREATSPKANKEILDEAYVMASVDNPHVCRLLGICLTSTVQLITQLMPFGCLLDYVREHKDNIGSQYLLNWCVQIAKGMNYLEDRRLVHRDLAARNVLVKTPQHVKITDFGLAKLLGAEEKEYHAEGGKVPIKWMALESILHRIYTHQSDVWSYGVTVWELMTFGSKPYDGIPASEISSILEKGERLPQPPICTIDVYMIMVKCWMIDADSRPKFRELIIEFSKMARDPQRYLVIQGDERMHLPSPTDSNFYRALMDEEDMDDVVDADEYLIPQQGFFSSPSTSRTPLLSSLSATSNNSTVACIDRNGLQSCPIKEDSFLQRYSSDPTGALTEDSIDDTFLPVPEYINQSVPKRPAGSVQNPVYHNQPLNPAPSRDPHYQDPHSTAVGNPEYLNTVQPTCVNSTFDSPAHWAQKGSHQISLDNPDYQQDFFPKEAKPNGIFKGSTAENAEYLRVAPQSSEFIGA
T1 sequence (P04626 whole entry): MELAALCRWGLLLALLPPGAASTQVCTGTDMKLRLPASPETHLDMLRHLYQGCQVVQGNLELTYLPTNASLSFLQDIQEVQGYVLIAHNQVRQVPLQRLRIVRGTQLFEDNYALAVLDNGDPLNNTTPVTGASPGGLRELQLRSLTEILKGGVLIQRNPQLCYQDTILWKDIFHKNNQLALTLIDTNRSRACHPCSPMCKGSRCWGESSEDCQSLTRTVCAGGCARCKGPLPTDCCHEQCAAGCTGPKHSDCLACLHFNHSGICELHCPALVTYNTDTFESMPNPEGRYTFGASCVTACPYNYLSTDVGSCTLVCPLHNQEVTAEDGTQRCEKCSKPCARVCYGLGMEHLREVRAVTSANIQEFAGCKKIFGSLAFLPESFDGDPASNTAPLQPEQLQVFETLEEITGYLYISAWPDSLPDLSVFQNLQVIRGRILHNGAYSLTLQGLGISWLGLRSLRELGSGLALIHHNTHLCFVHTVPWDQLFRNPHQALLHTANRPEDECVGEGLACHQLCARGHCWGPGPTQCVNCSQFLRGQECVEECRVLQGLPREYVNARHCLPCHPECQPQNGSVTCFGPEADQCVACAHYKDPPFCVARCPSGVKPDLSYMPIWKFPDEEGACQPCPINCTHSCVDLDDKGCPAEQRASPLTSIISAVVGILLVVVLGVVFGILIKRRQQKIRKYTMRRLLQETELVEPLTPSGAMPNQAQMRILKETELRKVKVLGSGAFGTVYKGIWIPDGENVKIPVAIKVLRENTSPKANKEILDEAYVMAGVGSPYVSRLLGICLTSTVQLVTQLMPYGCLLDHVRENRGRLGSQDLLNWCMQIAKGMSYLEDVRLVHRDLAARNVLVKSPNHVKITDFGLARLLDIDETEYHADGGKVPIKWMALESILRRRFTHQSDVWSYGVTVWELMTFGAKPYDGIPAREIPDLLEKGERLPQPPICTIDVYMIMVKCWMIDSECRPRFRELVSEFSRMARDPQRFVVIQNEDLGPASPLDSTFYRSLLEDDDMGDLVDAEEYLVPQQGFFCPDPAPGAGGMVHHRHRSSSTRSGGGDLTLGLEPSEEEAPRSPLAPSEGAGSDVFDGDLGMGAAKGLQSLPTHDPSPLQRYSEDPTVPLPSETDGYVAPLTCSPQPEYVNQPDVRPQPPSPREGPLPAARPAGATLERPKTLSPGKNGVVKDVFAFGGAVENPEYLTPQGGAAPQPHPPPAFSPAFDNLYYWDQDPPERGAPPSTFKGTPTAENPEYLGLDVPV
Mast/stem cell growth factor receptor Kit, sequence (P10721 whole entry): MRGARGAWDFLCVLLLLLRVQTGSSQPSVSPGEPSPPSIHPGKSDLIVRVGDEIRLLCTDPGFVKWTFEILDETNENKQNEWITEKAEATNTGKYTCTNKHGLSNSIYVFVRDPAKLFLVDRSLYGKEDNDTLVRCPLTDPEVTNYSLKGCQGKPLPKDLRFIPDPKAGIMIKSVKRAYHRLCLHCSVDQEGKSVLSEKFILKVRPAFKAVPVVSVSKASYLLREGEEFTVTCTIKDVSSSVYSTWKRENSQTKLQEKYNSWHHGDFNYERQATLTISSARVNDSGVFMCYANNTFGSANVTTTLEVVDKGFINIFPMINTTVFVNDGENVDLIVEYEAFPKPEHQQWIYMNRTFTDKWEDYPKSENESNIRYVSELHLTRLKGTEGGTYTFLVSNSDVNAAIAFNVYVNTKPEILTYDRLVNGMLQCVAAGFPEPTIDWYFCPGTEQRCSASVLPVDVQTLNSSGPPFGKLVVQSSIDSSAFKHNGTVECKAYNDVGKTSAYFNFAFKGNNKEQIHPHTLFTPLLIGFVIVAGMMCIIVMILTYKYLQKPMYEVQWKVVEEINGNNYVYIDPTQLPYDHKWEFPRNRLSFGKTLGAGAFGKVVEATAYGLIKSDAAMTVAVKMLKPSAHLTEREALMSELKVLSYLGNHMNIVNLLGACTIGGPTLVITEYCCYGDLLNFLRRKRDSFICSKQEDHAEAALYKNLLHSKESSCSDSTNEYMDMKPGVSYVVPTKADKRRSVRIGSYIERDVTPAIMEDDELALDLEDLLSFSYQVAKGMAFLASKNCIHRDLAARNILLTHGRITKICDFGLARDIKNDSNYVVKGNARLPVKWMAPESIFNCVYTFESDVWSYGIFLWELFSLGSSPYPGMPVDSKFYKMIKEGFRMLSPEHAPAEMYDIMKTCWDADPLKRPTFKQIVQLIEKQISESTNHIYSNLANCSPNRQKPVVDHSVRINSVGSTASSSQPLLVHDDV
Platelet-derived growth factor receptor beta, sequence (P09619 whole entry): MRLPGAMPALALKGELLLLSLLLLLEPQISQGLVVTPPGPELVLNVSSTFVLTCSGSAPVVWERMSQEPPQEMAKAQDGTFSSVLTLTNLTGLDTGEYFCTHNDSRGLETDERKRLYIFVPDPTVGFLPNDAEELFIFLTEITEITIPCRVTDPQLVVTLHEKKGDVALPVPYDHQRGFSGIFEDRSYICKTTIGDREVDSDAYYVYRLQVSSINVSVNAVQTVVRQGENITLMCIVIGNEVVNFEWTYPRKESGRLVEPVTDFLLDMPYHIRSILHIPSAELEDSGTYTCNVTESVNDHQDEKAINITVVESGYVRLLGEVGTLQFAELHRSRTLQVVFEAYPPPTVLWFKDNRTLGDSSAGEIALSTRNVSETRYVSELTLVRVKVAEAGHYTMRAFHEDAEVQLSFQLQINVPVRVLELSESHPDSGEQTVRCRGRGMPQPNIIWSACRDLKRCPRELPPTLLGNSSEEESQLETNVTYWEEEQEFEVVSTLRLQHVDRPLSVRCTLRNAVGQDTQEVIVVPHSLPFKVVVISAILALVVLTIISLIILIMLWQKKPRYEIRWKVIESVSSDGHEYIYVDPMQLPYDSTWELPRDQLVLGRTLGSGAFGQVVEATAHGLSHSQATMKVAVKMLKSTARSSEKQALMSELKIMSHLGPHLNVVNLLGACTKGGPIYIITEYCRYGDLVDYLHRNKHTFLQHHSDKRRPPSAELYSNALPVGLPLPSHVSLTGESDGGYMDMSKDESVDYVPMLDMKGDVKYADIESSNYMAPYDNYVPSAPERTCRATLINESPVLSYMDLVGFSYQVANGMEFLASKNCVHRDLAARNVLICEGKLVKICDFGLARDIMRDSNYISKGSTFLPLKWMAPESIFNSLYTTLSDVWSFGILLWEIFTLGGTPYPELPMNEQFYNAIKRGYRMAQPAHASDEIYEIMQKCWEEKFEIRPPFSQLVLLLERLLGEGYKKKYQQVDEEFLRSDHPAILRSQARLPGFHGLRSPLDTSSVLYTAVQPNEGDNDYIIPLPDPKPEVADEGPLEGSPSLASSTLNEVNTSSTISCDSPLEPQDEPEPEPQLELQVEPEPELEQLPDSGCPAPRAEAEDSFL

inhibition [2]: Dose-dependent effect
Tmax [8]: 4 h
Cmax [11]: 3100 ng/mL
AUC(0-t) at 24 h [12]: 29800 ng·h/mL
inhibition [13]: inactive
Cmax [15]: 2900 ng/mL
IC50 [17]: 0.0041 µM
inhibition [19]: Dose-dependent effect
IC50 (NCI-H460): > 100 µM
IC50 [21]: > 200 µM
inhibition [22]: Dose-dependent effect
IC50 [23]: > 200 µM
Structure (SMILES): CN(C)[C@H](CS(C)(=O)=O)c1ccc(-c2ccc3ncnc(Nc4ccc(OCc5cccc(F)c5)c(Cl)c4)c3c2)o1
Activity (BT-474 [1]): 5%
Activity (BT-474 [3]): 84%
Activity (BT-474 [4]): 14%
IC50 (MRC5): > 100 µM
Activity (BT-474 [5]): 1%
inhibition in vivo at 200 mg/kg [6]: 83%
Activity (BT-474 [7]): 1%
Activity (BT-474 [9]): 12%
Activity (BT-474 [10]): 4%
Activity (Mus musculus): Non-toxic
Activity (BT-474 [14]): 9%
Activity (BT-474 [16]): 8%
IC50 (MCF7): 5.67 µM
Activity (BT-474 [18]): 5%
Activity (BT-474 [20]): 16%
